ChEMBL document CHEMBL1255449, “Antiviral properties, metabolism, and pharmacokinetics of a novel azolo-1,2,4-triazine-derived inhibitor of influenza A and B virus replication” (Antimicrob Agents Chemother, 2010)
The source made the active and inactive calls. The rule behind the calls is not given here.

How the values were obtained:
[1] = Cmax in rabbit at 105 mg/kg, ig up to 24 hrs by HPLC analysis; type: ADME, organism-based, Oryctolagus cuniculus; design: dose 105 mg/kg, route intragastric; details: in vivo, po
In short: (§1)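 Rabbits (n = 4), anesthetised with ether-Fluorothane 10:1, given a single 105 mg/kg dose in water (12 ml) by gastric tube. Ear-vein blood was heparinised at set times up to 24 h, mixed with methanol, centrifuged, dried, redissolved in water and assayed by C18 HPLC. Parameters came from an extravascular noncompartmental model. F = (AUCi.g./dose)/(AUCi.v./dose); CL = dose/AUC; Vss = CL × MRT.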

[2] = Tmax in rabbit at 105 mg/kg, ig by HPLC analysis; type: ADME, organism-based, Oryctolagus cuniculus; design: dose 105 mg/kg, route intragastric; details: in vivo, po; in short: as §1
[3] = Total AUC in rabbit at 105 mg/kg, ig up to 24 hrs by HPLC analysis; type: ADME, organism-based, Oryctolagus cuniculus; design: time AUCmax, dose 105 mg/kg, route intragastric; details: in vivo, po; in short: as §1
[4] = Apparent elimination half life in rabbit at 105 mg/kg, ig by HPLC analysis; type: ADME, organism-based, Oryctolagus cuniculus; design: dose 105 mg/kg, route intragastric; details: in vivo, po, read-out: beta t1/2 (converted); in short: as §1
[5] = Mean residence time in rabbit at 105 mg/kg, ig by HPLC analysis; type: ADME, organism-based, Oryctolagus cuniculus; design: dose 105 mg/kg, route intragastric; details: in vivo, po; in short: as §1
[6] = Total clearance in rabbit at 105 mg/kg, ig up to 24 hrs by HPLC analysis; type: ADME, organism-based, Oryctolagus cuniculus; design: dose 105 mg/kg, route intragastric; details: in vivo, po; in short: as §1
[7] = test system: Oryctolagus cuniculus; assay: Volume of distribution at steady state in rabbit at 105 mg/kg, ig up to 24 hrs by HPLC analysis; type: ADME, organism-based; design: dose 105 mg/kg, route intragastric; details: in vivo, po; in short: as §1
[8] = test system: Influenza A virus; assay: Antiviral activity against Influenza A virus H3N2 (A/Victoria/35/72) infected in MDCK cells assessed as log reduction in viral titer at 502 uM after 48 hrs […]; type: functional
In short: (§2)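 MDCK monolayers in MEM with 10% FBS at 37°C under 5% CO2 were infected with allantoic-fluid virus diluted 10−1 to 10−7. Aqueous test compound was added after 1 h adsorption. Virus yield was read at 48 h by haemagglutination with 0.5% chicken erythrocytes, and titres also by plaque assay. Each concentration was run in duplicate.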

[9] = test system: Influenza A virus; assay: Antiviral activity against Influenza A virus (A/Vietnam/1194/2004 (H5N1)) infected in MDCK cells assessed as log reduction in viral titer at 502 uM after 48 hrs […]; type: functional
[10] = test system: Influenza A virus; assay: Antiviral activity against Influenza A virus (A/duck/Potsdam/1402-6/1986 (H5N2)) infected in MDCK cells assessed as log reduction in viral titer at 502 uM after 48 hrs […]; type: functional
[11] = test system: Influenza A virus; assay: Antiviral activity against Influenza A virus/H7N3 (A/Mallard/NT/12/02) infected in MDCK cells assessed as log reduction in viral titer at 502 uM after 48 hrs by MTT assay; type: functional
[12] = test system: Influenza A virus; assay: Antiviral activity against Influenza A virus (A/Hong Kong/1073/99(H9N2)) infected in MDCK cells assessed as log reduction in viral titer at 502 uM after 48 hrs […]; type: functional
[13] = test system: H3N2 subtype; assay: Antiviral activity against Influenza A virus (A/Aichi/2/1968(H3N2)) infected in […] assessed as survival rate at 100 mg/kg, ig administered 1 and 24 hrs before infection and 24 to 72 hrs post infection; type: functional; details: route intragastric
[14] = test system: H3N2 subtype; assay: Antiviral activity against Influenza A virus (A/Aichi/2/1968(H3N2)) infected in […] assessed as survival rate at 50 mg/kg, ig administered 1 and 24 hrs before infection and 24 to 72 hrs post infection; type: functional; details: route intragastric
[15] = test system: Influenza B virus; assay: Antiviral activity against Influenza B virus (B/Lee/1940) infected in […] assessed as survival rate at 100 mg/kg, ig administered 1 and 24 hrs before infection and 24 to 72 hrs post infection; type: functional; details: route intragastric
[16] = test system: Influenza B virus; assay: Antiviral activity against Influenza B virus (B/Lee/1940) infected in […] assessed as survival rate at 50 mg/kg, ig administered 1 and 24 hrs before infection and 24 to 72 hrs post infection; type: functional; details: route intragastric
[17] = test system: Oryctolagus cuniculus; assay: Total AUC in rabbit at 4.3 mg/kg, iv up to 24 hrs by HPLC analysis; type: ADME, organism-based; design: time AUCmax, dose 4.3 mg/kg, route intravenous; details: in vivo
In short: (§3)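 Rabbits (n = 4) received 4.3 mg/kg in physiological solution into the marginal ear vein over 1 min. Ear-vein blood was heparinised at set times up to 24 h, methanol-extracted and assayed by C18 HPLC with a heptafluorobutyric acid/ethanol gradient. A noncompartmental i.v. infusion model gave AUCtot, T1/2 and MRT; Vss = CL × MRT.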

[18] = test system: Oryctolagus cuniculus; assay: Volume of distribution at steady state in rabbit at 4.3 mg/kg, iv up to 24 hrs by HPLC analysis; type: ADME, organism-based; design: dose 4.3 mg/kg, route intravenous; details: in vivo; in short: as §3
[19] = test system: Influenza A virus; assay: Antiviral activity against Influenza A virus H3N2 (A/Victoria/35/72) infected in MDCK cells assessed as log reduction in viral titer at 385 uM after 48 hrs […]; type: functional; in short: as §2
[20] = test system: Influenza A virus; assay: Antiviral activity against Influenza A virus H3N2 (A/Victoria/35/72) infected in MDCK cells assessed as log reduction in viral titer at 960 uM after 48 hrs […]; type: functional; in short: as §2
[21] = test system: Influenza A virus; assay: Antiviral activity against Influenza A virus (A/Vietnam/1194/2004 (H5N1)) infected in MDCK cells assessed as log reduction in viral titer at 385 uM after 48 hrs […]; type: functional
[22] = test system: Influenza A virus; assay: Antiviral activity against Influenza A virus (A/Vietnam/1194/2004 (H5N1)) infected in MDCK cells assessed as log reduction in viral titer at 960 uM after 48 hrs […]; type: functional
[23] = test system: Influenza A virus; assay: Antiviral activity against Influenza A virus (A/duck/Potsdam/1402-6/1986 (H5N2)) infected in MDCK cells assessed as log reduction in viral titer at 385 uM after 48 hrs […]; type: functional
[24] = test system: Influenza A virus; assay: Antiviral activity against Influenza A virus (A/duck/Potsdam/1402-6/1986 (H5N2)) infected in MDCK cells assessed as log reduction in viral titer at 960 uM after 48 hrs by MTT assay; type: functional
[25] = test system: Influenza A virus; assay: Antiviral activity against Influenza A virus H7N3 (A/Mallard/NT/12/02) infected in MDCK cells assessed as log reduction in viral titer at 385 uM after 48 hrs […]; type: functional
[26] = test system: Influenza A virus; assay: Antiviral activity against Influenza A virus/H7N3 (A/Mallard/NT/12/02) infected in MDCK cells assessed as log reduction in viral titer at 960 uM after 48 hrs by MTT assay; type: functional
[27] = test system: Influenza A virus; assay: Antiviral activity against Influenza A virus (A/Hong Kong/1073/99(H9N2)) infected in MDCK cells assessed as log reduction in viral titer at 385 uM after 48 hrs […]; type: functional
[28] = test system: Influenza A virus; assay: Antiviral activity against Influenza A virus (A/Hong Kong/1073/99(H9N2)) infected in MDCK cells assessed as log reduction in viral titer at 960 uM after 48 hrs […]; type: functional
[29] = Cytotoxicity against MDCK cells after 48 hrs by MTT assay; type: cell-based, Canis lupus familiaris; details: dog
In short: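 Cytotoxicity was measured on uninfected MDCK monolayers grown in MEM with 10% FBS and penicillin/streptomycin at 37°C under 5% CO2. Viability was read by MTT and expressed as CC50.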

[30] = test system: Influenza B virus; assay: Antiviral activity against Influenza B virus (B/Lee/1940) infected in […] assessed as survival rate at 150 mg/kg, ig administered 1 and 24 hrs before infection and 24 to 72 hrs post infection; type: functional; details: route intragastric
[31] = test system: H3N2 subtype; assay: Antiviral activity against Influenza A virus (A/Aichi/2/1968(H3N2)) infected in […] at 100 to 150 mg/kg, ig administered after 24 hrs post infection; type: functional, organism-based
[32] = test system: H3N2 subtype; assay: Antiviral activity against Influenza A virus (A/Aichi/2/1968(H3N2)) infected in […] at 100 to 150 mg/kg, ig administered after 48 hrs post infection; type: functional, organism-based
[33] = test system: Influenza B virus; assay: Antiviral activity against Influenza B virus (B/Lee/1940) infected in […] at 100 to 150 mg/kg, ig administered after 24 hrs post infection; type: functional, organism-based
[34] = test system: Influenza B virus; assay: Antiviral activity against Influenza B virus (B/Lee/1940) infected in rabbit at 100 to 150 mg/kg, ig administered after 48 hrs post infection; type: functional, organism-based
[35] = test system: H3N2 subtype; assay: Antiviral activity against Influenza A virus (A/Aichi/2/1968(H3N2)) infected in […] at 100 to 150 mg/kg, ig administered 24 hrs before infection; type: functional, organism-based
[36] = test system: H3N2 subtype; assay: Antiviral activity against Influenza A virus (A/Aichi/2/1968(H3N2)) infected in […] at 100 to 150 mg/kg, ig administered 1 hr before infection; type: functional, organism-based
[37] = test system: Influenza B virus; assay: Antiviral activity against Influenza B virus (B/Lee/1940) infected in […] at 100 to 150 mg/kg, ig administered 24 hrs before infection; type: functional, organism-based
[38] = test system: Influenza B virus; assay: Antiviral activity against Influenza B virus (B/Lee/1940) infected in […] at 100 to 150 mg/kg, ig administered 1 hr before infection; type: functional, organism-based
[39] = Toxicity against ip dosed rabbit; type: organism-based, Oryctolagus cuniculus; details: in vivo
[40] = Toxicity against ig dosed rabbit; type: organism-based, Oryctolagus cuniculus; details: in vivo, po
[41] = Bioavailability in rabbit at 105 mg/kg, ig up to 24 hrs by HPLC analysis; type: ADME, organism-based, Oryctolagus cuniculus; details: in vivo, po; in short: as §1
[42] = test system: Influenza A virus; assay: Antiviral activity against Influenza A virus H3N2 (A/Victoria/35/72) infected in human HuH7 cells assessed as log reduction in viral titer at 1000 ug/ml; type: functional, Huh-7
[43] = test system: Influenza A virus; assay: Antiviral activity against Influenza A virus H3N2 (A/Victoria/35/72) infected in HEK293T cells assessed as log reduction in viral titer at 1000 ug/ml; type: functional, HEK-293T

Compound: CSc1nc2[nH]nc(N)c(=O)n2n1
- Cmax [1]: 140 ng/mL
- Tmax [2]: 3 h
- AUC at 24 h [3]: 690 ng·h/mL
- half-life [4]: 0.97 h
- MRT [5]: 4.14 h
- CL/F [6]: 740 mL/min/kg
- Vdss [7]: 58.5 L/kg

Compound: CC(N)C12CC3CC(CC(C3)C1)C2 (configuration not stated) [RIMANTADINE]
- FC [8]: 5
- FC [9]: 1
- FC [10]: 2
- FC [11]: 3
- FC [12]: 0.75
- Activity [13]: 85%
- Activity [14]: 80%
- Activity [15]: 20%
- Activity [16]: 15%
- AUC [17]: 1200 ng·h/mL
- Vdss [18]: 1.2 L/kg

Compound: CSc1nc2[n-]nc([N+](=O)[O-])c(=O)n2n1.O.O.[Na+] [TRIAZAVIRINE]
- FC [19]: 1
- FC [20]: 1
- FC [21]: 2
- FC [22]: 2.25
- FC [23]: 0.5
- FC [24]: 1.6
- FC [25]: 0.25
- FC [26]: 3.5
- FC [27]: 0
- FC [28]: 0.5
- CC50 at 48 h [29]: > 8 mM
- Activity [13]: 70%
- Activity [30]: 65%
- Activity [15]: 65%
- Activity [31]: Active
- Activity [32]: Active
- Activity [33]: Active
- Activity [34]: Active
- Activity [35]: Active
- Activity [36]: Active
- Activity [37]: Active
- Activity [38]: Active
- LD50 [39]: 1400 mg/kg
- LD50 [40]: 2200 mg/kg
- Cmax [1]: 1100 ng/mL
- Tmax [2]: 0.4 h
- AUC at 24 h [3]: 3100 ng·h/mL
- half-life [4]: 1.1 h
- MRT [5]: 2.3 h
- CL/F [6]: 617 mL/min/kg
- Vdss [7]: 83.5 L/kg
- bioavailability [41]: 12.5%
- FC [42]: <0.75
- FC [43]: <0.75
